Assay outcomes deposited in PubChem by Johns Hopkins Ion Channel Center.
A selection: hits, their analogues and other compounds. The true share with any hit is near 3.5%.
RGS4 pot: RGS4 potentiation or activation | B-score at 10 µM | actives 0.92% (n = 310,000) | HEK293 M3R/inducible RGS4, carbachol calcium flux Fluo4; stronger effect = lower value;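 active means B-score of the integrated calcium signal more than 4 SD below the library mean, with starting fluorescence not abnormally high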;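 further: negative B-score means reduced calcium response which marks RGS4 activation or potentiation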
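test system = M3R-expressing HEK293 line, RGS4 induced by doxycycline | probe or stimulus = carbachol at ECmax as muscarinic agonist stimulus | timing = dye loading 30 min 37 °C, buffer rest 30 min RT | signal = calcium dye Fluo4 fluorescence | evaluation = B score from integrated fluorescence ratio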
MrgX1 agonist: human MrgX1 receptor agonism, primary screen; MrgX1-HEK293 cells, Fluo-4 calcium fluorescence, agonist mode; stronger effect = higher value; B-score at 10 µM; actives 0.44% (n = 310,000); AID 588627;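 active means calcium response B-score plate-corrected fluorescence ratio at least 3 library SD, with starting fluorescence B-score inside 5 SD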
Target sequence (Q96LB2 whole entry, looked up): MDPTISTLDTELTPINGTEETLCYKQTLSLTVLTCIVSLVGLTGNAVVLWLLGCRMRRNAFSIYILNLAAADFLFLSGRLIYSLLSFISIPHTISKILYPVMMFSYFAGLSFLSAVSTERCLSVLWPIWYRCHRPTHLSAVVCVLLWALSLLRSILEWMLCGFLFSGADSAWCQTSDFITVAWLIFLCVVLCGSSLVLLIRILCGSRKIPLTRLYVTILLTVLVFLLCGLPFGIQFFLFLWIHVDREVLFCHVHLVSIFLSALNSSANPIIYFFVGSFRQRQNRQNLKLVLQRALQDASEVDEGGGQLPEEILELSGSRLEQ
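Assay system: stable human MrgX1 HEK293 cell line. Quantity: 15,000 cells per well. Schedule: cells plated overnight, dye loaded 0.5 h 37 °C, 0.5 h room temperature. Detection: Fluo-4 NW calcium-flux fluorescence, kinetic read. Read-out basis: peak-minus-minimum fluorescence over baseline, converted to B scores. Control set: positive and negative control wells on each plate.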
RGS4 block: inhibitors of human RGS4 | B-score at 10 µM | actives 0.45% (n = 310,000) | AID 463165 | HEK293 M3R/RGS4 inducible, Fluo-4 calcium flux; stronger effect = higher value; triggered by carbachol at its EC20 | P49798;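 active means B-score, a plate-corrected calcium signal, over three deviations above library mean, with baseline fluorescence within five deviations of library mean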;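 further: RGS4 expression induced by doxycycline in cells with stable M3 receptor; B-score is computed from the integrated fluorescence ratio over baseline after carbachol; higher B-score means a larger calcium signal and so more RGS4 inhibition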
Target sequence (P49798 whole entry, looked up): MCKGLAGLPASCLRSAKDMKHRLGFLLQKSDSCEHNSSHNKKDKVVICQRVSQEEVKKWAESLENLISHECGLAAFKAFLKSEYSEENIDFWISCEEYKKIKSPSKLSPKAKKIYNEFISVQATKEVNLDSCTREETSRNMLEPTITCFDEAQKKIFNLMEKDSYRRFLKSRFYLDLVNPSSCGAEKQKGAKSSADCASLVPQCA
MrgX1 allo act: allosterically activates human MrgX1 receptor signaling; Q96LB2; MrgX1-HEK293, Fluo-4 calcium flux, FDSS; stronger effect = higher value; B-score at 10 µM; actives 0.63% (n = 310,000); AID 588675;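 active means plate-corrected calcium response at least 3 library SD above typical, normal starting fluorescence, not activating the receptor alone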;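 further: compound read alongside a low EC10 to EC30 dose of BAM8-22 agonist; peak minus trough fluorescence over baseline measured at the second addition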
MrgX1 antag: blocks BAM8-22 activation of human MrgX1 receptor; AID 588676; Q96LB2; actives 1.3% (n = 310,000); B-score at 10 µM; MRGX1-HEK293 calcium flux, Fluo-4, BAM8-22 antagonism; stronger effect = lower value;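 active means calcium-response B-score plate-corrected more than 3 library SD below zero, starting fluorescence within 5 deviations, no agonist response on first addition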;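 further: peak minus trough fluorescence over baseline after final BAM8-22 challenge near maximal dose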
* = called active by the depositor; i = inactive; / = no result shown.

SMILES | RGS4 pot | MrgX1 agonist | RGS4 block | MrgX1 allo act | MrgX1 antag
CCn1ccnc1CN1CCc2c([nH]c3ccccc23)C1C(C)(C)C (configuration not stated) | i | i | i | i | i
O=C(OCC(=O)N(CCc1ccccc1)Cc1ccccc1)c1ccccc1NCCO | -8.41* | i | i | i | i
O=C1C2C3C=CC(C4CC34)C2C(=O)N1/N=C/c1ccc(-c2ccc(Cl)cc2[N+](=O)[O-])o1 (configuration not stated) | -8.49* | i | i | i | i
N/C(Cc1cccs1)=N\OC(=O)COc1ccccc1 | i | i | i | i | i
CCOc1ccc(-c2cc(C(=O)Nc3ccc4c(c3)OCCO4)c3ccccc3n2)cc1 | -7.56* | i | i | i | i
Cc1cc(O)c2c(-c3ccccc3)cc(=O)oc2c1 | / | 43.6* | / | i | i
COc1ccc(-c2nn(-c3ccccc3)cc2/C=C/C(=O)O)cc1[N+](=O)[O-] | i | i | i | 9.17* | i
COc1ccc(S(=O)(=O)NCC(=O)NCc2cc(=O)n(C)c(=O)n2C)cc1C | i | i | i | i | i
COc1ccc(OC)c(/C=C2\Oc3cc(OCC(=O)N4CCC[C@H]4C(=O)O)ccc3C2=O)c1 | i | 31.4* | i | i | i
CCc1ccc(NC(=O)c2ccccc2Br)cc1 | i | i | i | i | i
O=C(/C=C/c1cccc([N+](=O)[O-])c1)c1ccco1 | i | 55.6* | i | i | i
O=C(COc1ccccc1)N(Cc1cccc(F)c1)C1CCS(=O)(=O)C1 (configuration not stated) | i | i | i | i | i
Cc1onc(-c2c(Cl)cccc2Cl)c1C(=O)NN1CCCCCC1 | -8.44* | i | i | i | i
COc1cc([N+](=O)[O-])ccc1NC(=O)COC(=O)C=C(C)C | i | i | i | i | i
Nc1nc2c(s1)COc1ccccc1-2 | i | i | i | i | i
Cc1cc(C)c(S(=O)(=O)ON2C(=O)c3ccccc3C2=O)cc1C | i | i | i | i | i
C[C@@H](CC#N)CN1CC[C@H](C(C)(C)C)CCC1=O | i | i | i | i | i
COC(=O)c1ccc(C(=O)OC)c(NC(=O)CCC(=O)O)c1 | i | i | i | i | i
COc1ccc(CNC(=S)Nc2ccc(Br)cc2)cc1 | i | i | i | i | i
CCC(=O)Nc1cccc(C(=O)/C=C/c2ccc(F)cc2)c1 | i | 29.5* | i | i | i
ONC(=Nc1ccccc1)c1ccc(Cl)cc1 | i | i | i | i | i
COc1ccc(CN2C(=O)c3ccccc3C(/C=N/OCc3ccc(Cl)cc3)C2=O)cc1 (configuration not stated) | i | 37.7* | i | i | i
CCN(CC)CCN1c2ccccc2Sc2ccc3ccccc3c21 | -7.54* | i | i | i | i
Cc1cccc(NC(=O)c2n[nH]c([N+](=O)[O-])c2Br)c1C | i | i | i | 7.14* | i
CCC(=O)c1ccccc1OCCCN1CCC(Cc2ccccc2)CC1 | i | i | i | i | -5.56*
SMILES | RGS4 pot | MrgX1 agonist | RGS4 block | MrgX1 allo act | MrgX1 antag
COc1ccc(CC(=O)NNS(=O)(=O)c2ccccc2)cc1OC | i | i | i | i | -8.01*
O=c1[nH]c2ccc(Br)cc2c(-c2ccccc2)c1N1CCOCC1 | i | i | i | i | i
CCCCCCN(C(=O)CCCCCN1C(=O)NC(c2ccc(-c3ccccc3)cc2)C(C(=O)OCc2ccccc2)=C1C)C(C(=O)NCCCC)c1ccccc1 (configuration not stated) | i | / | i | / | /
Cc1csc(NC(=O)c2ccc(COc3ccccc3)o2)n1 | i | i | i | i | i
CCCOc1cccc(-c2cc(C(=O)N/N=C/c3ccccn3)c3ccccc3n2)c1 | -9.12* | i | i | i | i
CCOc1cccc(C(=O)Nc2ccccc2C(=O)N2CCOCC2)c1 | i | i | i | i | i
O=C(/C=C/c1ccco1)OCC1CCCN2CCCCC12 (configuration not stated) | -6.96* | i | i | i | i
O=C(CCNS(=O)(=O)c1ccccc1)OCC(=O)c1ccc(Br)cc1 | i | i | i | i | i
Nc1ncnc2c1ncn2[C@@H]1O[C@H](COP(=O)(O)OP(=O)(O)OP(=O)(O)O)[C@@H](O)[C@H]1O | / | 44.6* | / | i | i
CC(C)[N+](C)(CCOC(=O)C1c2ccccc2Oc2ccccc21)C(C)C | -8.51* | i | i | i | i
CCCC(=O)NC1=C(C#N)C2(CCCC2)Cc2ccccc21 | i | i | i | i | i
CC[C@H]1CC2CN3CCc4c([nH]c5c([C@H]6C[C@H]7[C@H](CC)CN(C)[C@@H](Cc8c6[nH]c6ccccc86)[C@H]7C(=O)OC)c(OC)ccc45)C(C(=O)OC)(C2)C13 | i | i | 8.78* | i | i
C/C(=N\NC(=O)Cn1nc(C)c([N+](=O)[O-])c1C)c1ccco1 | i | i | i | i | -5.92*
COc1cccc(/C=N/NC(=O)N/N=C/c2cccc(OC)c2O)c1O | -7.91* | i | i | i | i
CC1(c2ccc([N+](=O)[O-])cc2)NC(=O)N(CC(=O)c2ccc3c(c2)OCO3)C1=O (configuration not stated) | i | i | i | i | i
O=C(/C=C/c1ccccc1)CC(O)(c1ccccc1)C(F)(F)F (configuration not stated) | -10.2* | i | i | i | i
O=C(CSCc1cccc(Br)c1)N/N=C/c1ccc2c(c1)OCO2 | i | i | i | i | -5.38*
Cc1onc(-c2ccccc2Cl)c1C(=O)N1CCc2ccccc2C1 | -7.3* | i | i | i | i
Cc1sc2cc(-c3cccc([N+](=O)[O-])c3)c(-c3cccc([N+](=O)[O-])c3)c[n+]2c1C | i | i | i | i | i
CC[N+](CC)(CC)CCOc1ccc(/C=C/c2ccccc2)cc1 | / | i | / | i | -5.1*
Cn1cc(CN2CCC(Oc3ccc(C(=O)N4CCCCC4)cc3)CC2)cn1 | i | i | i | i | i
Oc1ccc(N=C/C=C/c2ccc(Br)cc2)cc1-c1nc2ccccc2s1 | i | i | 6.23* | i | i
Cc1ccc([C@@H]2CC=C(C(=O)O)[C@H](c3ccccc3F)N2S(=O)(=O)c2ccc(C)cc2)cc1 | / | i | / | 8.93* | i
CCc1cccc(NC2c3ccccc3C(=O)N2c2cccnc2)c1 (configuration not stated) | i | i | i | i | i
